Results reported in PubChem BioAssay.
Results filed as inconclusive are left out.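 Rule for the calls, unless noted: active = inhibition over a set limit, the all-compound mean plus 3 SD, in both replicate runs; inconclusive = over that limit in just one replicate run; inactive = at or under that limit in both runs.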

Tests used:
[1] = OD615 S. cerevisiae growth inhibition, permissive medium, pilot counter-assay, permissive growth control for S. cerevisiae lifespan shortening project (AID 705;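 active = growth inhibition above 25% in both replicates, a cutoff set 3 SD above the mean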); settings: OD615, 24 h, at 10 µM, active compounds read high
Summary of the method: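 Material: engineered DeaD yeast; Compound: one dose 10 µM, DMSO 0.25% final; Detection: absorbance (optical density) at 615 nm; Buffer or medium: permissive raffinose/galactose medium; Timing: 24 h exposure, 30 °C.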

[2] = Restrictive medium S. cerevisiae growth inhibition, OD615, pilot screen of yeast lifespan reduction project, restrictive growth control (AID 706;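 active = growth inhibition above a set limit, 3 SD over mean compound inhibition, in both replicates, cut at about 43% in these data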;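 note: modified DeaD lifespan yeast strain shifted to restrictive glucose medium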); settings: OD615, 48 h, at 10 µM, active compounds read high
Summary of the method: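 Buffer or medium: restrictive glucose medium (CSMM-D); test system: modified S. cerevisiae; doses: single dose of 10 µM compound final, 0.25% DMSO; schedule: 48 h compound exposure at 30 °C; detection: absorbance (optical density) measured at 615 nm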

[3] = viability gain of MRP-1-high H69AR cells under doxorubicin, pilot screen, MRP-1 activator project, CellTiter-Glo, duplicate (AID 807;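 active = viability increase at or above a cutoff of the median across tested compounds plus 3 SD, cut at about 8.5% in these data, passing the limit was not always enough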;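 note: compound pretreatment 18-22 h then 72 h combined with doxorubicin; 0% = doxorubicin alone and 100% = vehicle without doxorubicin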); settings: H69AR viability with doxorubicin, CellTiter-Glo luminescence; at 10 µM; active compounds read high
[4] = growth suppression of beta-catenin knockout HCT116, pilot screen, human colon tumor cells (AID 823;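 active = cell viability at or below a set limit in both duplicate runs, the limit being the all-compound median minus 4 SD, cut at about 23% in these data, passing the limit was not always enough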;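 note: 0% = wells killed by 20 µM Hyamine and 100% = untreated DMSO cell wells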); settings: CellTiter-Glo, 60 h, at 10 µM, active compounds read low
[5] = inhibitors of the yeast RAM network, pilot screen, dse1pr::URA3 reporter, 5-FOA selection (AID 869);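 note: 0% = DMSO wells with no growth and 100% = 10 µM 1-NA-PP1 with full growth; RAM network block rescues cells from 5-FOA so hits raise OD615 growth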; settings: S. cerevisiae dse1pr::URA3 5-FOA growth, OD615, 2 d; at 10 µM; active compounds read high; strain carries analog-sensitive mutant Cbk1 kinase
[6] = RAM signaling pathway blockade in yeast – S. cerevisiae, Pdr1DBD-CYC8 efflux-inhibited sensitized strain, primary screen (AID 1298;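 active = RAM network inhibition above 8.4% in each of two replicates, 3 SD over the compound average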;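 note: 0% = DMSO untreated cells without growth and 100% = 10 µM 1-NA-PP1 full growth; higher means more yeast growth rescued from 5-FOA killing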); settings: S. cerevisiae cbk1-as DSE1-URA3 strain, 5-FOA growth OD615, 2 d; at 50 µM; active compounds read high

CCC1SC2=NC(C)=C(C(=O)OC)C(c3ccc(C(=O)OC)cc3)N2C1=O (stereo unspecified)
inactive: growth inhibition [1] 6.67% | growth inhibition [2] 35.7% | viability increase [3] 3.25% | viability [4] 101% | inhibition [5] 1.47% | RAM network inhibition [6] 9.87%

CSc1nc2ccc(NC(=O)C3CC(=O)N(Cc4ccco4)C3)cc2s1 (stereo unspecified)
inactive: growth inhibition [1] 4.86% | growth inhibition [2] -2.38% | viability increase [3] -5.77% | viability [4] 97.4% | inhibition [5] 1.02% | RAM network inhibition [6] 0.88%

COc1ccc(C2C3=C(CC(C)(C)CC3=O)Nc3n[nH]c(C)c32)cc1 (stereo unspecified)
inactive: growth inhibition [1] -9.23% | growth inhibition [2] -7.11% | viability increase [3] -4.1% | viability [4] 93% | inhibition [5] 1.51% | RAM network inhibition [6] 3.28%

CC(=O)c1ccc(N2CCN(C(=O)c3ccc(NC(=O)C4CCCO4)cc3)CC2)cc1 (stereo unspecified)
inactive: growth inhibition [1] -23.3% | growth inhibition [2] -4.79% | viability increase [3] -3% | viability [4] 91.2% | inhibition [5] 2.3% | RAM network inhibition [6] 1.4%

COCc1cc(=O)n2c(-c3ccccc3OC)n[nH]c2n1
inactive: growth inhibition [1] -14% | growth inhibition [2] 4.39% | viability increase [3] -3.36% | viability [4] 92.7% | inhibition [5] 2.2% | RAM network inhibition [6] 9.13%

Cc1ccccc1Cn1cc(S(=O)(=O)CC(=O)Nc2nccs2)c2ccccc21
inactive: growth inhibition [1] -30.2% | growth inhibition [2] 6.15% | viability increase [3] -5.34% | viability [4] 70.4% | inhibition [5] 4.8% | RAM network inhibition [6] 8.89%
